According to ChEMBL document CHEMBL3120161, “Antimycobacterial activity of nitrogen heterocycles derivatives: bipyridine derivatives. Part III” (Eur J Med Chem, 2014):
In brackets after ≈: the same amount, converted by molar mass.

Assays:
[1] = test system: Mycobacterium tuberculosis; assay: Antimycobacterial activity against Mycobacterium tuberculosis H37Rv ATCC 27294 after 7 days by broth microdilution assay; assay type: functional; conditions: H37Rv ATCC 27294, 168 h
Method in brief: (§1)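 Cycle 1 HTS MABA: M. tuberculosis H37Rv ATCC 27294 in 7H12 broth, 384-well, final 1% DMSO. Ten twofold dilutions, typically 100 to 0.195 µg/mL. Amikacin controls at 0.17 and 3.20 µM; the high level serves as background for percent inhibition. 7 days at 37 °C, ~95% humidity. Fluorescence read at 535 nm excitation / 590 nm emission.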

[2] = test system: Mycobacterium tuberculosis; assay: Antimycobacterial activity against Mycobacterium tuberculosis H37Rv ATCC 27294 after 7 days by microplate Alamar blue assay; assay type: functional, organism-based; conditions: H37Rv ATCC 27294, 168 h; method in brief: as §1
[3] = test system: Mycobacterium tuberculosis; assay: Antimycobacterial activity against Mycobacterium tuberculosis H37Rv ATCC 27294 at 0.08 ug/ml after 7 days by microplate Alamar blue assay relative to control; assay type: functional; conditions: H37Rv ATCC 27294, 168 h
[4] = test system: Mycobacterium tuberculosis; assay: Antimycobacterial activity against Mycobacterium tuberculosis H37Rv ATCC 27294 at 0.16 to 0.31 ug/ml after 7 days by microplate Alamar blue assay relative to control; assay type: functional; method in brief: as §1
[5] = test system: Mycobacterium tuberculosis; assay: Antimycobacterial activity against Mycobacterium tuberculosis H37Rv ATCC 27294 at 0.63 ug/ml after 7 days by microplate Alamar blue assay relative to control; assay type: functional; conditions: H37Rv ATCC 27294, 168 h; method in brief: as §1
[6] = test system: Mycobacterium tuberculosis; assay: Antimycobacterial activity against Mycobacterium tuberculosis H37Rv ATCC 27294 at 1.25 to 5 ug/ml after 7 days by microplate Alamar blue assay relative to control; assay type: functional; method in brief: as §1
[7] = test system: Mycobacterium tuberculosis; assay: Antimycobacterial activity against Mycobacterium tuberculosis H37Rv ATCC 27294 at 12.5 ug/ml after 7 days by microplate Alamar blue assay relative to control; assay type: functional; conditions: H37Rv ATCC 27294, 168 h; method in brief: as §1
[8] = test system: Mycobacterium tuberculosis; assay: Antimycobacterial activity against Mycobacterium tuberculosis H37Rv ATCC 27294 at 25 ug/ml after 7 days by microplate Alamar blue assay relative to control; assay type: functional; conditions: H37Rv ATCC 27294, 168 h; method in brief: as §1
[9] = test system: Mycobacterium tuberculosis; assay: Antimycobacterial activity against Mycobacterium tuberculosis H37Rv ATCC 27294 at 50 ug/ml after 7 days by microplate Alamar blue assay relative to control; assay type: functional; conditions: H37Rv ATCC 27294, 168 h; method in brief: as §1
[10] = test system: Mycobacterium tuberculosis; assay: Antimycobacterial activity against Mycobacterium tuberculosis H37Rv ATCC 27294 at 100 ug/ml after 7 days by microplate Alamar blue assay relative to control; assay type: functional; conditions: H37Rv ATCC 27294, 168 h; method in brief: as §1
[11] = test system: Mycobacterium tuberculosis; assay: Antimycobacterial activity against Mycobacterium tuberculosis H37Rv ATCC 27294 at 12.5 to 50 ug/ml after 7 days by microplate Alamar blue assay relative to control; assay type: functional; method in brief: as §1
[12] = test system: Mycobacterium tuberculosis; assay: Antimycobacterial activity against Mycobacterium tuberculosis H37Rv ATCC 27294 at 1.56 ug/ml after 7 days by microplate Alamar blue assay relative to control; assay type: functional; conditions: H37Rv ATCC 27294, 168 h; method in brief: as §1
[13] = test system: Mycobacterium tuberculosis; assay: Antimycobacterial activity against Mycobacterium tuberculosis H37Rv ATCC 27294 at 3.13 ug/ml after 7 days by microplate Alamar blue assay relative to control; assay type: functional; conditions: H37Rv ATCC 27294, 168 h; method in brief: as §1
[14] = test system: Mycobacterium tuberculosis; assay: Antimycobacterial activity against Mycobacterium tuberculosis H37Rv ATCC 27294 at 6.25 ug/ml after 7 days by microplate Alamar blue assay relative to control; assay type: functional; conditions: H37Rv ATCC 27294, 168 h; method in brief: as §1
[15] = test system: Mycobacterium tuberculosis; assay: Antimycobacterial activity against Mycobacterium tuberculosis H37Rv ATCC 27294 at 0.31 ug/ml after 7 days by microplate Alamar blue assay relative to control; assay type: functional; conditions: H37Rv ATCC 27294, 168 h; method in brief: as §1
[16] = Cytotoxicity against mouse J774A1 cells assessed as cell viability at 1 ug/ml after 7 days by MTT assay relative to control; assay type: cell-based, J774.A1; conditions: read-out: Activity
Method in brief: (§2)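 Uninfected murine J774 macrophages grown in RPMI 1640 with L-glutamine and FBS at 37 °C, 5% CO2. Cells seeded at 2.0 × 10^5 per well in 10% FBS, then switched to 1% FBS overnight. Run in parallel with the 7-day infection assay. […] Read out by MTT as percent viability.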

[17] = Cytotoxicity against mouse J774A1 cells assessed as cell viability at 0.1 ug/ml after 7 days by MTT assay relative to control; assay type: cell-based, J774.A1; conditions: read-out: Activity; method in brief: as §2
[18] = Cytotoxicity against mouse J774A1 cells assessed as cell viability at 0.01 ug/ml after 7 days by MTT assay relative to control; assay type: cell-based, J774.A1; conditions: read-out: Activity; method in brief: as §2
[19] = test system: Mycobacterium tuberculosis; assay: Antimycobacterial activity against Mycobacterium tuberculosis H37Rv SRI 1345 infected in mouse J774A1 cells assessed as reduction in bacterial growth at 1 ug/ml after 7 days relative to control; assay type: functional, J774.A1
Method in brief: (§3)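 Murine J774 macrophages grown in RPMI 1640 with L-glutamine and FBS at 37 °C, 5% CO2. Plated at 2.0 × 10^5 in 10% FBS, switched to 1% FBS next day. Infected 24 h later at MOI 5 for 4 h, washed, then drug added. At 0 and 7 days, cells lysed with SDS, DNase-treated and plated on 7H10 agar for CFU. Duplicates; read-out is log reduction from day 0 to day 7.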

[20] = test system: Mycobacterium tuberculosis; assay: Antimycobacterial activity against Mycobacterium tuberculosis H37Rv SRI 1345 infected in mouse J774A1 cells assessed as reduction in bacterial growth at 0.1 ug/ml after 7 days relative to control; assay type: functional, J774.A1; method in brief: as §3
[21] = test system: Mycobacterium tuberculosis; assay: Antimycobacterial activity against Mycobacterium tuberculosis H37Rv SRI 1345 infected in mouse J774A1 cells assessed as reduction in bacterial growth at 0.01 ug/ml after 7 days relative to control; assay type: functional, J774.A1; method in brief: as §3
[22] = test system: Mycobacterium tuberculosis; assay: Antimycobacterial activity against Mycobacterium tuberculosis H37Rv SRI 1345 incubated for 7 days under anaerobic condition measured after 7 days of recovery under gaseous condition by low oxygen recovery assay; assay type: functional
[23] = test system: Mycobacterium tuberculosis; assay: […] activity against Mycobacterium tuberculosis H37Rv SRI 1345 after 16 to 21 days; assay type: functional; conditions: read-out: MBC99.9
Method in brief: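 MBC, done after MIC testing in H37Rv SRI 1345: diluted aliquots from wells without macroscopic growth are plated on Middlebrook 7H10 agar and incubated 16–21 days at 37 °C. CFUs are counted. MBC is the lowest concentration giving 99.9% kill; rejection value is ≥40 colonies.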

[24] = test system: Mycobacterium tuberculosis; assay: Antimycobacterial activity against Mycobacterium tuberculosis H37Rv SRI 1345 at MIC after 7 days by broth microdilution assay relative to control; assay type: functional
[25] = test system: Mycobacterium tuberculosis; assay: Antimycobacterial activity against Mycobacterium tuberculosis H37Rv SRI 1345 after 7 days by broth microdilution assay; assay type: functional; conditions: H37Rv SRI 1345, 168 h
[26] = test system: Mycobacterium tuberculosis; assay: Antimycobacterial activity against Mycobacterium tuberculosis H37Rv ATCC 27294 at 0.02 ug/ml after 7 days by microplate Alamar blue assay relative to control; assay type: functional; conditions: H37Rv ATCC 27294, 168 h; method in brief: as §1

| Structure (SMILES) | MIC90 [1] [µM] | IC50 [2] [µg/mL] | IC90 [2] [µg/mL] | inhibition at 0.63 µg/mL [5] [%] | inhibition (INH) [6] [%] | inhibition at 25 µg/mL [8] [%] | inhibition at 50 µg/mL [9] [%] | inhibition at 100 µg/mL [10] [%] | other results |
| --- | --- | --- | --- | --- | --- | --- | --- | --- | --- |
| NCC[C@H](O)C(=O)N[C@@H]1C[C@H](N)[C@@H](O[C@H]2O[C@H](CN)[C@@H](O)[C@H](O)[C@H]2O)[C@H](O)[C@H]1O[C@H]1O[C@H](CO)[C@@H](O)[C@H](N)[C@H]1O [AMIKACIN] | 0.16 (≈ 0.0937 µg/mL) | 0.07 (≈ 0.12 µM) | 0.08 (≈ 0.137 µM) | 97.3 | 98 |  |  |  | inhibition at 0.08 µg/mL [3]: 79.8%; inhibition (INH) [4]: 96% |
| N[C@@H]1CONC1=O [CYCLOSERINE] | 25 (≈ 2.55 µg/mL) | 12.5 (≈ 122 µM) | 13.5 (≈ 132 µM) |  |  | 93.9 | 96.3 | 97.7 | inhibition at 12.5 µg/mL [7]: 51% |
| CC[C@@H](CO)NCCN[C@@H](CC)CO [ETHAMBUTOL] | 12.5 (≈ 2.55 µg/mL) | < 1.56 | 32.8 (≈ 160 µM) |  |  |  |  | 90 | inhibition (INH) [11]: 89%; inhibition at 1.56 µg/mL [12]: 69.1%; inhibition at 3.13 µg/mL [13]: 84.3%; inhibition at 6.25 µg/mL [14]: 86.6% |
| NNC(=O)c1ccncc1 [ISONIAZID] | 0.31 (≈ 0.0425 µg/mL) | 0.18 (≈ 1.31 µM) | 0.29 (≈ 2.11 µM) | 93.9 | 94 |  |  |  | inhibition at 0.31 µg/mL [15]: 92.9% |
| CCc1nc(N)nc(N)c1-c1ccc(Cl)cc1 [PYRIMETHAMINE] | 100 (≈ 24.9 µg/mL) | 37.4 (≈ 150 µM) | 75 (≈ 301 µM) |  |  | 26.7 | 69.7 | 95.6 |  |
| CO[C@H]1/C=C/O[C@@]2(C)Oc3c(C)c(O)c4c(O)c(c(/C=N/N5CCN(C)CC5)c(O)c4c3C2=O)NC(=O)/C(C)=C\C=C\[C@H](C)[C@H](O)[C@@H](C)[C@@H](O)[C@@H](C)[C@H](OC(C)=O)[C@@H]1C [RIFAMPIN] | 0.04 (≈ 0.0329 µg/mL) | 0.02 (≈ 0.0243 µM) | 0.02 (≈ 0.0243 µM) |  |  |  |  |  | viability at 168 h, 1 ug/ml [16]: 85%; viability at 168 h, 0.1 ug/ml [17]: 93%; viability at 168 h, 0.01 ug/ml [18]: 94%; fold change (FC) [19]: 1.49; fold change (FC) [20]: 0.81; fold change (FC) [21]: 0.98; INH [22]: 0.13 µg/mL; MBC [23]: 1.56 µg/mL (≈ 1.9 µM); inhibition (INH) [24]: 63%; MIC [25]: 0.049 µg/mL (≈ 0.0595 µM); inhibition at 0.02 µg/mL [26]: 61.2% |
